Results pooled from the literature.
Protocols differ between the studies behind these lines.
CDK7: Cyclin-dependent kinase 7 (CDK7, Homo sapiens, UniProt P50613)
CDK7 with cyclin H: Cyclin-dependent kinase 7, with cyclin H (CDK7, Homo sapiens, UniProt P50613)

SMILES | target | read-out | action | technique | tested at | quantity | value
Nc1ncc(-c2nc(N3CCOCC3)nc(N3CCOCC3)n2)c(C(F)F)n1 | CDK7 | binding |  | competition with immobilised ligand | 10 µM | remaining binding | 56%
Cn1cncc1[C@](O)(COc1ccc(C#N)cc1-c1ccc(OC(F)(F)F)cc1)c1ccc(C#N)cc1 | CDK7 | cell-free assay |  | competition with immobilised ligand | 1 µM | remaining binding | 95%
CCN1CCN(Cc2ccc(C(=O)Nc3ccc(C)c(Oc4ccc5c(c4)CC(=O)N5)c3)cc2C(F)(F)F)CC1 | CDK7 | binding |  | competition with immobilised ligand | 1 µM | remaining binding | 84%
CNC(=O)Oc1ccc2c(c1)[C@]1(C)CCN(C)[C@@H]1N2C | CDK7 with cyclin H | enzyme activity | inhibitor | ADP detection | 10 µM | inhibition | -4.5%
Cc1nn(C)cc1-c1nc2c(N3CCN(Cc4ccc(Cl)cc4)CC3)c(Cl)cnc2[nH]1 | CDK7 | binding |  | competition with immobilised ligand | 1 µM | remaining binding | 100%
C[C@]12CC[C@H](O)CC1=CC[C@@H]1[C@@H]2CC[C@]2(C)C(=O)CC[C@@H]12 | CDK7 with cyclin H | enzyme activity | inhibitor | ADP detection | 10 µM | inhibition | -2%
Cn1cc(-c2cc(F)cc(N3CCn4c(cc5c4CCCC5)C3=O)c2CO)cc(Nc2ccc(N3CCN(C4COC4)CC3)cn2)c1=O | CDK7 with cyclin H | enzyme activity | inhibitor |  | 0.1 µM | inhibition | 4%
COc1ncccc1-c1cnn2ccc(N3CCN(C(=O)OC(C)C)CC3)nc12 | CDK7 | binding |  | competition with immobilised ligand | 1 µM | remaining binding | 100%
Cn1cc(-c2cccc(N3CCc4c(sc5c4CC(C)(C)C5)C3=O)c2CO)cc(Nc2ccncn2)c1=O | CDK7 with cyclin H | enzyme activity | inhibitor |  | 1 µM | inhibition | -11%
COc1cc2occc2c2oc(=O)ccc12 | CDK7 with cyclin H | enzyme activity | inhibitor | ADP detection | 10 µM | inhibition | -29.9%
